Experimental data reported in ChEMBL document CHEMBL4145462, “Nitrogen-containing ecdysteroid derivatives vs. multi-drug resistance in cancer: Preparation and antitumor activity of oximes, oxime ethers and a lactam” (Eur J Med Chem, 2018).
pIC50: −log10 of the molar value.

What was measured:
HeLa = experiment: Antiproliferative activity against human HeLa cells after 72 hrs by MTT assay; format: functional, cell-based
Procedure, shortened: (§1)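 Cells grown in MEM with 10% FCS, 1% non-essential amino acids and 1% penicillin-streptomycin. Seeded at 5000 cells/well, exposed to 0.1–30.0 µM compound for 72 h. MTT (5 mg/ml solution) was then added for 4 h, formazan dissolved in DMSO, and absorbance read at 545 nm. Cisplatin served as positive control. IC50 came from sigmoidal dose–response fits (log inhibitor vs normalized response, variable slope).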

SiHa = experiment: Antiproliferative activity against human SiHa cells after 72 hrs by MTT assay; format: functional, cell-based; procedure, shortened: as §1
MDA-MB-231 = experiment: Antiproliferative activity against human MDA-MB-231 cells after 72 hrs by MTT assay; format: functional, cell-based; details: MDA-MB-231, 72 h; procedure, shortened: as §1
MCF7 = experiment: Antiproliferative activity against human MCF7 cells after 72 hrs by MTT assay; format: functional, cell-based; details: MCF7, 72 h; procedure, shortened: as §1
[1] = Cytotoxicity against mouse L5178 cells after 48 hrs by MTT assay; format: functional, cell-based; details: L5178, 48 h
Procedure, shortened: (§2)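 Parental mouse lymphoma L5178 and the MDR line made by pHa MDR1/A retrovirus transfection, selected with 60 µg/L colchicine. Grown in McCoy's 5A with horse serum at 37°C, 5% CO2. 5 x 10^4 cells/well, serial compound dilutions, 48 h. MTT added to 0.5 mg/mL final for 4 h, then 10% SDS in 0.01 M HCl overnight, OD read at 540 and 630 nm. IC50 taken as median cytotoxic activity (Dm) from control lanes of checkerboard plates, n=2.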

[2] = Cytotoxicity against mouse L5178 cells expressing human ABCB1 after 48 hrs by MTT assay; format: functional, cell-based; details: L5178, 48 h; procedure, shortened: as §2
ABCB1 (P-glycoprotein) [3] = target: T1, ABCB1 (P-glycoprotein) (Homo sapiens, UniProt P08183); experiment: Inhibition of human ABCB1 expressed in mouse L5178 cells assessed as increase in rhodamine-123 accumulation at 2 uM after 10 mins by flow cytometric analysis relative to control; format: cell-based; details: mouse L5178 cells expressing human ABCB1, probe rhodamine-123
T1 sequence (P08183 whole entry): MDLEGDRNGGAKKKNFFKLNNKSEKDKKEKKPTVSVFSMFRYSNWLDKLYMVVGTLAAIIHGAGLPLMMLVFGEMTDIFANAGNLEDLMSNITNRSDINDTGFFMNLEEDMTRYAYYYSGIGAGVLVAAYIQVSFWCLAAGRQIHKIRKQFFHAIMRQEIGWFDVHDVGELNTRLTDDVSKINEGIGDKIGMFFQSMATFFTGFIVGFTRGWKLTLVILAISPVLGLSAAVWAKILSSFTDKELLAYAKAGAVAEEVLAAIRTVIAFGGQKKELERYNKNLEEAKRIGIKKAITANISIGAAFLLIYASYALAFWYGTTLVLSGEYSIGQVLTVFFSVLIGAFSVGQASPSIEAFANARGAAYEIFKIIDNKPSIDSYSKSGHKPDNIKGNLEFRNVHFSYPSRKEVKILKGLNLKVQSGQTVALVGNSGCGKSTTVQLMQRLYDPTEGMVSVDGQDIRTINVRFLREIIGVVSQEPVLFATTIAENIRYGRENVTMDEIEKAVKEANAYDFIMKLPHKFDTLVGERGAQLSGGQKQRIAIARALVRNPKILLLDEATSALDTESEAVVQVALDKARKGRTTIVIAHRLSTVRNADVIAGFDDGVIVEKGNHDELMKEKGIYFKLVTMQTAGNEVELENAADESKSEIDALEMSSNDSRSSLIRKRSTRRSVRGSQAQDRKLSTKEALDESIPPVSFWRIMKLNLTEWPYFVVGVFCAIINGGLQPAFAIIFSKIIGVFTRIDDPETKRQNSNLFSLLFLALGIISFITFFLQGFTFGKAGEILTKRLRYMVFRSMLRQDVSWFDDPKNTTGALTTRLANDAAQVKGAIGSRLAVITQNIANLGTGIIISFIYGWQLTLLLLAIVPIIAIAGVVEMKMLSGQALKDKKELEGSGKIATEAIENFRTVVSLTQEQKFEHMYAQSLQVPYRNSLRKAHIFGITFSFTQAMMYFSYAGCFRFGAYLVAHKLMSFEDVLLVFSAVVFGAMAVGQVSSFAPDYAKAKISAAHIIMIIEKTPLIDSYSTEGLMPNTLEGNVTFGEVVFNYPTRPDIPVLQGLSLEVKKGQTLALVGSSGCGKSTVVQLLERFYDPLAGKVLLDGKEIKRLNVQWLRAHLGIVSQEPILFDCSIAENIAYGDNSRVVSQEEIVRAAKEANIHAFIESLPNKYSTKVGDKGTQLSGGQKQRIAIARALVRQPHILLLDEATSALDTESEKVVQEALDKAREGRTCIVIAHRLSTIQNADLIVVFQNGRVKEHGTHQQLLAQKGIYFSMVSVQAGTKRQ
Procedure, shortened: (§3)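 Cells at 2 × 10^6/mL were preincubated 10 min with compound. Rhodamine 123 then added to 5.2 µM final, 20 min at 37 °C. Cells washed twice in PBS, resuspended and read by flow cytometry. Percent inhibition was scaled between MDR-cell accumulation (0%) and parental L5178 accumulation (100%). Controls: 100 nM tariquidar (positive) and 2% DMSO (negative).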

ABCB1 (P-glycoprotein) [4] = target: T1, ABCB1 (P-glycoprotein); experiment: Inhibition of human ABCB1 expressed in mouse L5178 cells assessed as increase in rhodamine-123 accumulation at 20 uM after 10 mins by flow cytometric analysis relative to control; format: cell-based; details: mouse L5178 cells expressing human ABCB1, probe rhodamine-123; procedure, shortened: as §3
[5] = Synergistic cytotoxicity against mouse L5178 cells assessed as combination index at ED50 using 150:1 test compound to doxorubicin ratio after 48 hrs by MTT-based checkerboard microplate method; format: functional
Procedure, shortened: (§4)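 Checkerboard microplate combinations of compound with doxorubicin at constant molar ratios. 5 × 10^4 cells/well in McCoy's 5A, 48 h at 37°C, 5% CO2. MTT added to 0.5 mg/mL final for 4 h, SDS/HCl overnight, OD read at 540 and 630 nm. Combination indices derived per ratio for 50%, 75% and 90% growth inhibition by median-effect analysis.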

[6] = Synergistic cytotoxicity against mouse L5178 cells expressing human ABCB1 assessed as combination index at ED50 using 15:1 test compound to doxorubicin ratio after 48 hrs by MTT-based checkerboard microplate method; format: functional; procedure, shortened: as §4
[7] = Synergistic cytotoxicity against mouse L5178 cells assessed as combination index at ED75 using 150:1 test compound to doxorubicin ratio after 48 hrs by MTT-based checkerboard microplate method; format: functional; procedure, shortened: as §4
[8] = Synergistic cytotoxicity against mouse L5178 cells assessed as combination index at ED90 using 150:1 test compound to doxorubicin ratio after 48 hrs by MTT-based checkerboard microplate method; format: functional; procedure, shortened: as §4
[9] = Synergistic cytotoxicity against mouse L5178 cells expressing human ABCB1 assessed as combination index at ED75 using 15:1 test compound to doxorubicin ratio after 48 hrs by MTT-based checkerboard microplate method; format: functional; procedure, shortened: as §4
[10] = Synergistic cytotoxicity against mouse L5178 cells expressing human ABCB1 assessed as combination index at ED90 using 15:1 test compound to doxorubicin ratio after 48 hrs by MTT-based checkerboard microplate method; format: functional; procedure, shortened: as §4
[11] = Synergistic cytotoxicity against mouse L5178 cells expressing human ABCB1 assessed as combination index at ED50 using 30:1 test compound to doxorubicin ratio after 48 hrs by MTT-based checkerboard microplate method; format: functional; procedure, shortened: as §4
[12] = Synergistic cytotoxicity against mouse L5178 cells expressing human ABCB1 assessed as combination index at ED75 using 30:1 test compound to doxorubicin ratio after 48 hrs by MTT-based checkerboard microplate method; format: functional; procedure, shortened: as §4
[13] = Synergistic cytotoxicity against mouse L5178 cells expressing human ABCB1 assessed as combination index at ED90 using 30:1 test compound to doxorubicin ratio after 48 hrs by MTT-based checkerboard microplate method; format: functional; procedure, shortened: as §4
[14] = Synergistic cytotoxicity against mouse L5178 cells expressing human ABCB1 assessed as combination index at ED50 using 7.5:1 test compound to doxorubicin ratio after 48 hrs by MTT-based checkerboard microplate method; format: functional; procedure, shortened: as §4
[15] = Synergistic cytotoxicity against mouse L5178 cells expressing human ABCB1 assessed as combination index at ED75 using 7.5:1 test compound to doxorubicin ratio after 48 hrs by MTT-based checkerboard microplate method; format: functional; procedure, shortened: as §4
[16] = Synergistic cytotoxicity against mouse L5178 cells expressing human ABCB1 assessed as combination index at ED90 using 7.5:1 test compound to doxorubicin ratio after 48 hrs by MTT-based checkerboard microplate method; format: functional; procedure, shortened: as §4
[17] = Synergistic cytotoxicity against mouse L5178 cells assessed as combination index at ED50 using 37.5:1 test compound to doxorubicin ratio after 48 hrs by MTT-based checkerboard microplate method; format: functional; procedure, shortened: as §4
[18] = Synergistic cytotoxicity against mouse L5178 cells assessed as combination index at ED75 using 37.5:1 test compound to doxorubicin ratio after 48 hrs by MTT-based checkerboard microplate method; format: functional; procedure, shortened: as §4
[19] = Synergistic cytotoxicity against mouse L5178 cells assessed as combination index at ED90 using 37.5:1 test compound to doxorubicin ratio after 48 hrs by MTT-based checkerboard microplate method; format: functional; procedure, shortened: as §4
[20] = Synergistic cytotoxicity against mouse L5178 cells assessed as combination index at ED50 using 75:1 test compound to doxorubicin ratio after 48 hrs by MTT-based checkerboard microplate method; format: functional; procedure, shortened: as §4
[21] = Synergistic cytotoxicity against mouse L5178 cells assessed as combination index at ED75 using 75:1 test compound to doxorubicin ratio after 48 hrs by MTT-based checkerboard microplate method; format: functional; procedure, shortened: as §4
[22] = Synergistic cytotoxicity against mouse L5178 cells assessed as combination index at ED90 using 75:1 test compound to doxorubicin ratio after 48 hrs by MTT-based checkerboard microplate method; format: functional; procedure, shortened: as §4
[23] = Synergistic cytotoxicity against mouse L5178 cells expressing human ABCB1 assessed as combination index at ED50 using 60:1 test compound to doxorubicin ratio after 48 hrs by MTT-based checkerboard microplate method; format: functional; procedure, shortened: as §4
[24] = Synergistic cytotoxicity against mouse L5178 cells expressing human ABCB1 assessed as combination index at ED75 using 60:1 test compound to doxorubicin ratio after 48 hrs by MTT-based checkerboard microplate method; format: functional; procedure, shortened: as §4
[25] = Synergistic cytotoxicity against mouse L5178 cells expressing human ABCB1 assessed as combination index at ED90 using 60:1 test compound to doxorubicin ratio after 48 hrs by MTT-based checkerboard microplate method; format: functional; procedure, shortened: as §4
[26] = Synergistic cytotoxicity against mouse L5178 cells assessed as combination index at ED50 using 300:1 test compound to doxorubicin ratio after 48 hrs by MTT-based checkerboard microplate method; format: functional; procedure, shortened: as §4
[27] = Synergistic cytotoxicity against mouse L5178 cells assessed as combination index at ED75 using 300:1 test compound to doxorubicin ratio after 48 hrs by MTT-based checkerboard microplate method; format: functional; procedure, shortened: as §4
[28] = Synergistic cytotoxicity against mouse L5178 cells assessed as combination index at ED90 using 300:1 test compound to doxorubicin ratio after 48 hrs by MTT-based checkerboard microplate method; format: functional; procedure, shortened: as §4
[29] = Synergistic cytotoxicity against mouse L5178 cells assessed as combination index at ED50 using 600:1 test compound to doxorubicin ratio after 48 hrs by MTT-based checkerboard microplate method; format: functional; procedure, shortened: as §4
[30] = Synergistic cytotoxicity against mouse L5178 cells assessed as combination index at ED75 using 600:1 test compound to doxorubicin ratio after 48 hrs by MTT-based checkerboard microplate method; format: functional; procedure, shortened: as §4
[31] = Synergistic cytotoxicity against mouse L5178 cells assessed as combination index at ED90 using 600:1 test compound to doxorubicin ratio after 48 hrs by MTT-based checkerboard microplate method; format: functional; procedure, shortened: as §4

Row | SMILES | pIC50 (HeLa) | pIC50 (SiHa) | pIC50 (MDA-MB-231) | pIC50 (MCF7) | pIC50 [1] | pIC50 [2] | inhibition at 10 min, 2 µM (ABCB1 (P-glycoprotein) [3]) [%] | inhibition at 10 min, 20 µM (ABCB1 (P-glycoprotein) [4]) [%] | CI [5] | CI [6] | CI [7] | CI [8] | CI [9] | CI [10] | CI [11] | CI [12] | CI [13] | CI [14] | CI [15] | CI [16] | further results
1 | CO/N=C1\C=C2[C@H](CC[C@]3(C)[C@@H]([C@@]4(C)OC(C)(C)O[C@@H]4CCC(C)(C)O)CC[C@@]23O)[C@@]2(C)C[C@@H]3OC(C)(C)O[C@@H]3C[C@@H]12 | < 4.52 | < 4.52 | < 4.52 | < 4.52 | 4.39 | 4.26 | 2.25 | 25.1 | 1.06 | 0.17 | 0.79 | 0.62 | 0.16 | 0.16 | 0.19 | 0.21 | 0.24 | 0.19 | 0.17 | 0.16 | CI [17]: 1.19; CI [18]: 1.14; CI [19]: 1.13; CI [20]: 0.99; CI [21]: 1.06; CI [22]: 1.19; CI [23]: 0.29; CI [24]: 0.39; CI [25]: 0.52; CI [26]: 0.82; CI [27]: 0.8; CI [28]: 0.83; CI [29]: 0.93; CI [30]: 0.9; CI [31]: 0.91
2 | CC(C)(O)CC[C@H]1OC(C)(C)O[C@]1(C)[C@H]1CC[C@@]2(O)C3=C/C(=N\OC(C)(C)C)[C@@H]4C[C@H]5OC(C)(C)O[C@H]5C[C@]4(C)[C@H]3CC[C@]12C | 5.07 | 4.79 | 4.91 | 4.96 | 4.55 | 4.54 | 38.8 | 112 | 0.24 | 0.66 | 0.91 | 1.26 | 0.23 | 0.25 | 0.27 | 0.29 | 0.36 | 0.3 | 0.2 | 0.17 | CI [17]: 0.58; CI [18]: 0.63; CI [19]: 0.7; CI [20]: 0.56; CI [21]: 0.67; CI [22]: 0.8; CI [23]: 0.38; CI [24]: 0.44; CI [25]: 0.53; CI [26]: 0.91; CI [27]: 0.98; CI [28]: 1.06; CI [29]: 1; CI [30]: 1.3; CI [31]: 1.7
3 | CC(C)(O)CC[C@H]1OC(C)(C)O[C@]1(C)[C@H]1CC=C2C3=CC(=O)N[C@@H]4C[C@H]5OC(C)(C)O[C@H]5C[C@]4(C)[C@H]3CC[C@@]21C | < 4.52 | < 4.52 | < 4.52 | < 4.52 | 4.20 | 4.14 | 1.16 | 4.27 | 0.4 | 0.2 | 0.42 | 0.46 | 0.12 | 0.09 | 0.18 | 0.13 | 0.11 | 0.24 | 0.15 | 0.1 | CI [17]: 0.57; CI [18]: 0.51; CI [19]: 0.46; CI [20]: 0.62; CI [21]: 0.52; CI [22]: 0.43; CI [23]: 0.2; CI [24]: 0.17; CI [25]: 0.15; CI [26]: 0.43; CI [27]: 0.46; CI [28]: 0.5; CI [29]: 0.58; CI [30]: 0.63; CI [31]: 0.67
